Reference: ChEMBL document CHEMBL1154263, “Gamma-lactones and ent-eudesmane sesquiterpenes from the endophytic fungus Eutypella sp. BCC 13199” (J Nat Prod, 2009)
Calls of active or inactive are those of the source. No cut-off for these calls is given here.

How the values were obtained:
[1] = test system: NCI-H187; test: Cytotoxicity against human NCI-H187 cells by resazurin microplate assay; type: functional, cell-based
Method in brief: (§1)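 Resazurin microplate assay on human tumour cell lines: KB (oral epidermoid carcinoma), MCF-7 (breast cancer) and NCI-H187 (small-cell lung cancer).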

[2] = test system: Pyricularia grisea; test: Antifungal activity against Magnaporthe grisea; type: functional, organism-based
[3] = test system: KB; test: Cytotoxicity against human KB cells by resazurin microplate assay; type: functional, cell-based; method in brief: as §1
[4] = test system: MCF7; test: Cytotoxicity against human MCF7 cells by resazurin microplate assay; type: functional, cell-based; method in brief: as §1
[5] = test system: Plasmodium falciparum; test: Antimalarial activity against Plasmodium falciparum K1; type: functional, organism-based
[6] = test system: Mycobacterium tuberculosis; test: Antituberculosis activity against Mycobacterium tuberculosis H37Ra; type: functional, organism-based
[7] = test system: Candida albicans; test: Antifungal activity against Candida albicans; type: functional, organism-based
[8] = test system: Vero; test: Cytotoxicity against african green monkey Vero cells after 8 days by green fluorescent protein microplate assay; type: cell-based; settings: Chlorocebus sabaeus, 192 h
Method in brief: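 Vero cells (African green monkey kidney fibroblasts); cytotoxicity read by green fluorescent protein microplate assay (GFPMA).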

Compound | IC50 [1] [µM] | Activity [2] | IC50 [3] [µM] | IC50 [4] [µM] | Activity [5] | Activity [6] | Activity [7] | IC50 [8] [µM]
C=C1CCC(=O)[C@@]2(C)CC[C@H](C(C)(C)O)C[C@H]12 | 11 | inactive | 32 | 20 | inactive | inactive | inactive | 32
C=C1CC[C@H](O)[C@@]2(C)CC[C@H](C(C)(C)O)C[C@H]12 | > 210 | inactive | > 210 | > 210 | inactive | inactive | inactive | > 210
COc1cccc2c1C(=O)c1c(O)c3c(c(O)c1C2=O)C[C@@](O)(C(=O)CO)C[C@@H]3O[C@H]1C[C@H](N)[C@H](O)[C@H](C)O1 [DOXORUBICIN] | 0.25 |  | 0.28 |  |  |  |  | 
Cc1c2ccncc2c(C)c2c1[nH]c1ccccc12 [ELLIPTECINE] | 3.6 |  | 2.5 |  |  |  |  | 5.5
O=C/C=C/C=C1/C(=O)O[C@H](/C=C/CO)[C@H]1O [EUTYPELLIN A] | 12 | inactive | 38 | 84 | inactive | inactive | inactive | 88
O=C1O[C@H](/C=C/CO)[C@@H](O)/C1=C\C=C\CO [EUTYPELLIN B] | 206 | inactive | 144 | > 221 | inactive | inactive | inactive | > 221
